Test results as given in ChEMBL document CHEMBL5032509, “Design of a Stable Cyclic Peptide Analgesic Derived from Sunflower Seeds that Targets the κ-Opioid Receptor for the Treatment of Chronic Abdominal Pain” (J Med Chem, 2021).
pEC50, pKi: −log10 of the molar value. Activity calls are given as the source filed them. The calls are words filed in the database; no cut-off is given here. Bridge positions count the residues as written; N and C are the ends. Square brackets hold non-standard residues; d marks the D form. Peptide text beside a SMILES is read from it. dNle = CCCC[C@@H](N)C(=O)O

Experiments:
[1] = target: T1, Kappa-type opioid receptor (Mus musculus, UniProt P33534); test: Displacement of [3H]-diprenorphine from mouse KOR expressed in HEK293 cell membranes by radioligand binding assay relative to control; set-up: species or system Cell membrane
T1 sequence (P33534 whole entry): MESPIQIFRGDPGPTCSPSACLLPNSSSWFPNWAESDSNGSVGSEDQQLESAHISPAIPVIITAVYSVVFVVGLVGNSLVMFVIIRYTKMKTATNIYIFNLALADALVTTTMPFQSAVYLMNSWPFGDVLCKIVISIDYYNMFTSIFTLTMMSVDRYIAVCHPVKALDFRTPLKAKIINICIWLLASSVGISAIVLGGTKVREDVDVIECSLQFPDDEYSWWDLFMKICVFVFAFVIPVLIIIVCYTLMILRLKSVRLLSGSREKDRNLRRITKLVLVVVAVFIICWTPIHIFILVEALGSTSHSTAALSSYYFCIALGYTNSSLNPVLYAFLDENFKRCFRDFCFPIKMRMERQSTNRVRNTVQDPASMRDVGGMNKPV
Outline: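 Membranes from HEK293 cells stably expressing mouse KOR (7 µg/assay). Filtered onto PEI-soaked GF/C filters. Specific binding = total minus nonspecific, normalized to binding without peptide. […]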

[2] = species: Mus musculus; test: Analgesic activity in chronic visceral hypersensitivity-induced chronic abdominal pain mouse model assessed as reduction in colonic nociceptor mechano-sensitivity at 0.1 uM measured at 5 mins by Von Frey filament assay; assay type: functional
Outline: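 Ex vivo colon with attached splanchnic nerves from male C57BL/6J mice, 28 days after DNBS-induced colitis. Colon superfused with carbogen-gassed modified Krebs at 34 °C. Single-unit extracellular recordings of nociceptor firing to 2 g von Frey filament stimulation, repeated after 5 min drug application via a metal ring over the receptive field.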

[3] = target: T1, Kappa-type opioid receptor; test: Agonist activity at mouse KOR expressed in HEK293 cell assessed as inhibition of cAMP concentration incubated for 1 hrs by time-resolved fluorescence resonance energy transfer assay; assay type: functional, cell-based
Outline: (§1)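 HEK293 cells stably expressing mouse KOR, 2000 cells/well, exposed to log-spaced peptide concentrations with forskolin (10 µM final) for 30 min at 37 °C. Eu-cryptate cAMP and d2-labelled anti-cAMP antibody then added for 1 h at room temperature. Three-parameter fit with bottom fixed at zero and slope one gives EC50 and Emax. Normalised to the highest dyn A 1–13 concentration (100%).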

[4] = target: Kappa-type opioid receptor (Mus musculus) (UniProt P33534); test: Agonist activity at mouse KOR expressed in HEK293 cell assessed as maximal inhibition of cAMP concentration incubated for 1 hrs by time-resolved fluorescence resonance energy transfer assay relative to control; assay type: functional, cell-based; conditions: filed as agonist
Kappa-type opioid receptor (Mus musculus), sequence (P33534 whole entry): as above
Outline: as §1, with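 “temperature. HTRF read as the 665/620 nm ratio, in triplicate.” for “temperature.”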

[5] = Stability of the compound in simulated gastric fluid at pH 1.2 assessed as drug degradation by UPLC-UV analysis; assay type: ADME
Outline: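 Peptide stock (2 mM in water) diluted 5:95 into USP simulated gastric fluid, pepsin added after adjusting to pH 1.2, incubated at 37 °C. Aliquots taken at 0, 15, 30 min and 1, 3, 6 h, quenched in ice-cold methanol. Data fitted to exponential decay for half-life.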

[6] = species: Mus musculus; test: Analgesic activity in chronic visceral hypersensitivity-induced chronic abdominal pain mouse model assessed as reduction in colonic nociceptor mechano-sensitivity at 1 uM in presence of 0.1 uM nor-BNI measured at 5 mins […]; assay type: functional
Outline: (§2)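 Ex vivo colon with attached splanchnic nerve from DNBS-induced CVH mice. Colon superfused with carbogen-gassed modified Krebs at 34 °C. Single-unit extracellular recording of nociceptor firing to 2 g von Frey probing, repeated after 5 min ring application of peptide (1 µM), with or without 5 min nor-BNI pre-incubation. Paired t-test.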

[7] = target: Kappa-type opioid receptor (Mus musculus) (UniProt P33534); test: Displacement of [3H]-diprenorphine from mouse KOR expressed in HEK293 cell membranes at 10 uM by two-point binding assay; conditions: Cell membrane, filed as agonist
Outline: (§3)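 Two-point competition at 10 µM and 100 nM peptide. Membranes (7 µg) from HEK293 cells stably expressing mouse KOR incubated with [3H]-diprenorphine (1 nM final) for 1 h at 37 °C in 50 mM Tris–HCl pH 7.4, 10 mM MgCl2, 0.1% BSA. Stopped by filtration onto PEI-soaked GF/C filters. Nonspecific binding subtracted; normalised to specific binding without peptide; mean ± SD.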

[8] = species: Mus musculus; test: Analgesic activity in chronic visceral hypersensitivity-induced chronic abdominal pain mouse model assessed as reduction in mechanical stimulation induced action potential firing of colonic nociception at 1 uM measured at 5 mins […]; assay type: functional; outline: as §2
[9] = system: Mus musculus; test: Reduction in visceromotor response in chronic visceral hypersensitivity-induced chronic abdominal pain mouse model measured at different colorectal distention pressure at 10 uM intra-colonic administration as enema by electromyography; assay type: functional, organism-based
Outline: (§4)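 Healthy or CVH (DNBS 6 mg in 30% ethanol enema, 28 d recovery) female mice. Under brief isoflurane, 100 µL enema of saline vehicle or peptide (10 µM). EMG from abdominal muscle electrodes during balloon CRD at 20, 40, 50, 60 and 80 mmHg (20 s each), run 10–30 min after dosing. Rectified, integrated AUC; mean ± SEM.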

[10] = Toxicity in mouse assessed as motor coordination by measuring latency to fall in mouse at 5 mg/kg, ip measured at 45 mins by rotarod test; assay type: organism-based; conditions: in vivo, 0.75 h
Outline: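 Male C57BL/6N mice (8 weeks) given 5 mg/kg i.p. in saline (10 µL/g); vehicle 0.9% NaCl. After habituation, drum accelerated from 4 to 40 rpm. Three trials 15 min apart, starting 45 min post-injection; latency to fall averaged. Mean ± SEM, one-way ANOVA with Fisher's LSD, N = 8–12/group.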

[11] = target: Delta-type opioid receptor (Mus musculus, UniProt P32300); test: Displacement of [3H]-diprenorphine from mouse DOR expressed in HEK293 cell membranes by radioligand binding assay relative to control; set-up: species or system Cell membrane
Delta-type opioid receptor, sequence (P32300 whole entry): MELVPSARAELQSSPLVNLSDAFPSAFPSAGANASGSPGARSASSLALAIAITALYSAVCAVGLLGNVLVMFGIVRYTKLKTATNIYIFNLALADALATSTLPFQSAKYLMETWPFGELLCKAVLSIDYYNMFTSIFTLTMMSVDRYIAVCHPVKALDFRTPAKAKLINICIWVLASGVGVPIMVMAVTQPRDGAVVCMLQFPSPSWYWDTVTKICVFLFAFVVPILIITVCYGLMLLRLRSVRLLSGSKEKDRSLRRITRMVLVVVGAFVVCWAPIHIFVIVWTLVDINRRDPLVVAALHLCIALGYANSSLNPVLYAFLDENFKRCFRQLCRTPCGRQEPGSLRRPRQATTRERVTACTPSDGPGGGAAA
Outline: (§5)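 Membranes from HEK293 cells stably expressing mouse DOR (20 µg/assay) or MOR (50 µg/assay). Incubated with 1 nM final [3H]-diprenorphine in 50 mM Tris–HCl pH 7.4, 10 mM MgCl2, 0.1% BSA for 1 h at 37 °C, in duplicate. Stopped by filtration onto PEI-soaked GF/C filters. Specific binding = total minus nonspecific, normalized to specific binding without peptide; n = 2.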

[12] = target: Mu-type opioid receptor (Mus musculus, UniProt P42866); test: Displacement of [3H]-diprenorphine from mouse MOR expressed in HEK293 cell membranes by radioligand binding assay relative to control; set-up: species or system Cell membrane; outline: as §5
Mu-type opioid receptor, sequence (P42866 whole entry): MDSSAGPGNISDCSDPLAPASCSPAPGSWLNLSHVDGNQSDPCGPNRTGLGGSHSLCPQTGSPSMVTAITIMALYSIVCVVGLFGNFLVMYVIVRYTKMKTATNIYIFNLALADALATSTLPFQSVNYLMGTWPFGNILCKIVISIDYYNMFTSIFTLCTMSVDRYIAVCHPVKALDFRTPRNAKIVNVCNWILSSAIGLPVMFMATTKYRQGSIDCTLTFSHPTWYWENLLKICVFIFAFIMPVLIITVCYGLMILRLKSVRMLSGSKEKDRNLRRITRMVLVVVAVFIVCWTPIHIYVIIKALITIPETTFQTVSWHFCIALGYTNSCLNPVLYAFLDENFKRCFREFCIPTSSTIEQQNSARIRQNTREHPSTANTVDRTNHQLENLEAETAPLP

[13] = Toxicity in mouse assessed as […] by measuring jump response in mouse at 5 mg/kg, ip measured at 60 mins by […]; assay type: organism-based; conditions: in vivo, 1 h
Outline: (§6)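 Male C57BL/6N mice given 5 mg/kg i.p. in saline (vehicle 0.9% NaCl). Jump-flinch test 60 min post-injection: 1 min exploration, then 1 s foot shocks every 30 s at six intensities. Intensity at first flinch, vocalization and jump recorded. Mean ± SEM, one-way ANOVA with Fisher's LSD, N = 8–12/group.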

[14] = target: Kappa-type opioid receptor (Mus musculus) (UniProt P33534); test: Displacement of [3H]-diprenorphine from mouse KOR expressed in HEK293 cell membranes at 100 nM by two-point binding assay; conditions: Cell membrane, filed as agonist; outline: as §3
[15] = Toxicity in mouse assessed as […] by measuring vocalization in mouse at 5 mg/kg, ip measured at 60 mins by […]; assay type: organism-based; conditions: in vivo, 1 h
[16] = system: Mus musculus; test: Effect on healthy mouse assessed as visceromotor response measured at different colorectal distention pressure at 10 uM intra-colonic administration as enema by electromyography; assay type: ADME, organism-based; conditions: in vivo, other; outline: as §4
[17] = target: T1, Kappa-type opioid receptor; test: Agonist activity at EGFP-tagged mouse KOR expressed in HEK293 cells co-expressing beta-arrestin2 nano-luciferase assessed as beta-arrestin2 recruitment for 5 mins by BRET assay; assay type: functional, cell-based
Outline: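 HEK293 cells co-transfected with human β-arrestin-2 nano-luciferase and mouse KOR-EGFP plasmids (1:10). After ≥16 h they were plated in phenol red-free DMEM with 10% FBS and left to adhere overnight, then serum-starved 1 h at 37 °C. Furimazine (1:50) added for 5 min at 37 °C, with a 5 min baseline. Peptide added for 5 min at 37 °C in triplicate. Luminescence read at 460 nm and EGFP fluorescence at 510 nm.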

[18] = Toxicity in mouse assessed as […] by measuring flinch response in mouse at 5 mg/kg, ip measured at 60 mins by […]; assay type: organism-based; conditions: in vivo, 1 h; outline: as §6

Question: With `CC[C@H](C)[C@@H]1NC(=O)[C@@H]2CCCN2C(=O)[C@@H]2CCCN2C(=O)[C@H]([C@@H](C)CC)NC(=O)[C@H](CO)NC(=O)[C@H](C)NC(=O)[C@H]([C@@H](C)O)NC(=O)[C@@H]2CSSC[C@H](NC1=O)C(=O)N[C@@H](Cc1ccc(O)cc1)C(=O)NCC(=O)NCC(=O)N[C@@H](Cc1ccccc1)C(=O)N[C@@H](CCCNC(=N)N)C(=O)N2` (cyclo(ASIPPICYGGFRCT); disulfide 7-13) as the compound, how does the pKi ([1]; hek293) read?
Answer: < 5.00

Question: With `Oc1ccc2c3c1O[C@H]1c4[nH]c5c(c4C[C@@]4(O)[C@@H](C2)N(CC2CC2)CC[C@]314)C[C@@]1(O)[C@H]2Cc3ccc(O)c4c3[C@@]1(CCN2CC1CC1)[C@H]5O4` as the compound, how does the Activity [2] read?
Answer: inactive

Question: With `CCCC[C@H]1NC(=O)[C@@H](Cc2ccccc2)NC(=O)[C@@H](Cc2ccccc2)NC(=O)[C@@H]2CSSC[C@H](NC(=O)[C@H](CCCNC(=N)N)NC(=O)[C@@H](CCCNC(=N)N)NC1=O)C(=O)N[C@@H]([C@@H](C)O)C(=O)N[C@@H](C)C(=O)N[C@@H](CO)C(=O)N[C@@H]([C@@H](C)CC)C(=O)N1CCC[C@H]1C(=O)N1CCC[C@H]1C(=O)N[C@@H]([C@@H](C)CC)C(=O)N2` (cyclo(ASIPPIC[dF][dF][dNle][dR]RCT); disulfide 7-13) as the compound, how does the pKi ([1]; hek293) read?
Answer: < 5.00

Question: With `CC[C@H](C)[C@@H]1NC(=O)[C@@H]2CCCN2C(=O)[C@@H]2CCCN2C(=O)[C@H]([C@@H](C)CC)NC(=O)[C@H](CO)NC(=O)[C@H](C)NC(=O)[C@H]([C@@H](C)O)NC(=O)[C@@H]2CSSC[C@H](NC1=O)C(=O)N[C@H](Cc1ccccc1)C(=O)N[C@H](Cc1ccccc1)C(=O)N[C@H](CC(C)C)C(=O)N[C@H](CCCCN)C(=O)N[C@@H](CCCNC(=N)N)C(=O)N2` (cyclo(ASIPPIC[dF][dF][dL][dK]RCT); disulfide 7-13) as the compound, how does the pKi ([1]; hek293) read?
Answer: < 5.00

Question: With `CC[C@H](C)[C@@H]1NC(=O)[C@H](CCCNC(=N)N)NC(=O)[C@H](CCCNC(=N)N)NC(=O)[C@H](CC(C)C)NC(=O)[C@H](Cc2ccccc2)NC(=O)CNC(=O)CNC(=O)[C@H](Cc2ccc(O)cc2)NC(=O)[C@@H]2CSSC[C@H](NC1=O)C(=O)N[C@@H](Cc1ccccc1)C(=O)N1CCC[C@H]1C(=O)N[C@@H](CC(=O)O)C(=O)NCC(=O)N[C@@H](CCCNC(=N)N)C(=O)N2` as the compound, how does the pKi ([1]; hek293) read?
Answer: 5.49

Question: What about the pEC50 ([3]; hek293) of the same compound?
Answer: 5.85

Question: Which Emax [4] does the source give for `CC[C@H](C)[C@H](NC(=O)[C@H](CCCN=C(N)N)NC(=O)[C@H](CCCN=C(N)N)NC(=O)[C@H](CC(C)C)NC(=O)[C@H](Cc1ccccc1)NC(=O)CNC(=O)CNC(=O)[C@@H](N)Cc1ccc(O)cc1)C(=O)N[C@@H](CCCN=C(N)N)C(=O)N1CCC[C@H]1C(=O)N[C@@H](CCCCN)C(=O)N[C@@H](CC(C)C)C(=O)N[C@@H](CCCCN)C(N)=O` here?
Answer: 100%

Question: And the half-life [5]?
Answer: < 15 min

Question: With `CC[C@H](C)[C@@H]1NC(=O)[C@@H]2CCCN2C(=O)[C@H](Cc2ccccc2)NC(=O)CNC(=O)CNC(=O)[C@H](Cc2ccc(O)cc2)NC(=O)[C@H]([C@@H](C)O)NC(=O)[C@@H]2CSSC[C@H](NC1=O)C(=O)N[C@@H](Cc1ccccc1)C(=O)N1CCC[C@H]1C(=O)N[C@@H](CC(=O)O)C(=O)NCC(=O)N[C@@H](CCCNC(=N)N)C(=O)N2` (cyclo(CFPDGRCTYGGFPI); disulfide 1-7) as the compound, how does the pKi ([1]; hek293) read?
Answer: < 5.00

Question: With `CC[C@H](C)[C@@H]1NC(=O)[C@@H]2CCCN2C(=O)[C@@H]2CCCN2C(=O)[C@H]([C@@H](C)CC)NC(=O)[C@H](CO)NC(=O)[C@H](CCCCN)NC(=O)[C@H]([C@@H](C)O)NC(=O)[C@@H]2CSSC[C@H](NC1=O)C(=O)N[C@@H](Cc1ccccc1)C(=O)N1CCC[C@H]1C(=O)N[C@@H](CC(=O)O)C(=O)NCC(=O)N[C@@H](CCCNC(=N)N)C(=O)N2` as the compound, how does the pKi [1] read?
Answer: < 4.52

Question: For `CC[C@H](C)[C@@H]1NC(=O)[C@@H]2CSSC[C@H](NC(=O)[C@H](CCCCN)NC(=O)[C@H](CC(C)C)NC(=O)[C@H](CCCCN)NC(=O)[C@@H]3CCCN3C(=O)[C@H](CCCNC(=N)N)NC1=O)C(=O)N[C@@H](Cc1ccc(O)cc1)C(=O)NCC(=O)NCC(=O)N[C@@H](Cc1ccccc1)C(=O)N[C@@H](CC(C)C)C(=O)N[C@@H](CCCNC(=N)N)C(=O)N[C@@H](CCCNC(=N)N)C(=O)N2` (cyclo(CIRPKLKCYGGFLRR); disulfide 1-8), which Activity [6] is on record?
Answer: Active

Question: What about the Activity [7] of the same compound?
Answer: Active

Question: What about the Activity [8] of the same compound?
Answer: Active

Question: And the Activity [9]?
Answer: Active

Question: What about the Activity [10] of the same compound?
Answer: Non-Toxic

Question: What about the pKi [11] of the same compound?
Answer: < 5.00

Question: And the pKi [12]?
Answer: < 5.00

Question: What about the Activity [13] of the same compound?
Answer: Non-Toxic

Question: And the Activity [14]?
Answer: Active

Question: What about the Activity [15] of the same compound?
Answer: Non-Toxic

Question: And the Activity [16]?
Answer: Non-Toxic

Question: And the pEC50 [17]?
Answer: 5.85

Question: And the Activity [18]?
Answer: Non-Toxic

Question: And the pKi [1]?
Answer: 7.68

Question: What about the pEC50 [3] of the same compound?
Answer: 7.35
